Active and inactive are the calls of the source. The rule behind the calls is not given here.
Assays:
[1] = tested on: Fusarium oxysporum f. sp. lini; assay: Antifungal activity against Fusarium oxysporum f. sp. lini assessed as inhibition of radial fungal growth at 0.58 mM after 6 days; format: functional; settings: 144 h, read-out: GI
Summary of the method: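 Mycelial plug (6 mm) cut from margin of 4-day-old MEA culture placed on MEA plates containing compound (DMF vehicle, ≤1% v/v final) at 0.58 mM dithiocarbamoyl equivalent; 20 °C, 12 h photoperiod; colony diameter read daily over 6 days; percent growth inhibition versus untreated culture; three replicates per treatment, two runs; two-sample t-test, P 0.01.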

[2] = tested on: Fusarium oxysporum f. sp. lini; assay: Induction of morphological alterations in Fusarium oxysporum f. sp. lini; format: functional, organism-based
Summary of the method: (§1)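 Fayret liquid medium with compound in DMF at 0.58 mM dithiocarbamoyl equivalent, inoculated with glass-wool-filtered spores (hemocytometer count) from 10-day-old MEA culture to 104 spores mL-1; shaken at 90 tpm, 20 °C, 12 h photoperiod, 7 days; spore germination and hyphal morphology of treated versus untreated fungus examined by light microscopy.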

[3] = tested on: Fusarium oxysporum f. sp. lini; assay: Induction of delay in spore germination of Fusarium oxysporum f. sp. lini; format: functional, organism-based; summary of the method: as §1
[4] = tested on: Fusarium oxysporum f. sp. lini; assay: Inhibition of spore germination of Fusarium oxysporum f. sp. lini; format: functional, organism-based
Summary of the method: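 Liquid Fayret medium held N,N-dimethylformamide solutions at 0.58 mM equivalent of dithiocarbamoyl group. Spores were washed from a 10-day MEA culture, glass-wool filtered, counted by hemocytometer and seeded at 10^4 spores mL-1. Tubes were shaken at 90 tpm at 20 °C under a 12 h photoperiod for 7 days. Germination timing and hyphal morphology were assessed by light microscopy against untreated controls.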

[5] = tested on: Fusarium oxysporum f. sp. lini; assay: Antifungal activity against Fusarium oxysporum f. sp. lini assessed as inhibition of radial fungal growth at 100 ppm after 6 days; format: functional
Summary of the method: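 Radial growth on malt extract agar. Compounds dissolved in N,N-dimethylformamide (final ≤1% v/v) were mixed into molten MEA at 50 °C, giving 0.58 mM equivalent of dithiocarbamoyl group. A 6 mm plug from the margin of a 4-day MEA culture was placed on each plate. Plates were held at 20 °C under a 12 h photoperiod, with colony diameter read daily for 6 days. Two runs, three replicates each; two-sample t-test against untreated cultures.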

Row | Compound | inhibition of growth at 580 µM [1] [%] | Activity [3] | further results
1 | CCCC(=O)OC(CSC(=S)N(CC)CC)CSC(=S)N(CC)CC | 12 | – | –
2 | CCN(CC)C(=S)SC[C@H]1OC(O)[C@H](O)[C@@H](SC(=S)N(CC)CC)[C@@H]1O (stereo not given in full) | 18 | Active | Activity [2]: Active
3 | CCN(CC)C(=S)SCC(O)CO (racemic) | 10 | – | –
4 | CCN(CC)C(=S)S [DITIOCARB SODIUM] | – | – | inhibition [4]: Active; inhibition of growth at 100 ppm ([5]; 144 h, read-out: GI): 18%
5 | CCN(CC)C(=S)SCC(O)CSC(=S)N(CC)CC | 30 | Active | Activity [2]: Active
6 | CCCCCCCC(=O)OC(CSC(=S)N(CC)CC)CSC(=S)N(CC)CC | 7 | – | –
7 | CCN(CC)C(=S)SC[C@H](O)[C@H]1O[C@@H]2OC(C)(C)O[C@@H]2[C@H]1SC(=S)N(CC)CC | 17 | Active | –
8 | CCN(CC)C(=S)SCC(CSC(=S)N(CC)CC)OC(C)=O | 12 | – | –
9 | maneb | – | – | inhibition [4]: Active; growth inhibition (GI) [5]: 12%
10 | CCSC(=S)NCC(O)CNC(=S)SCC | 27 | Active | Activity [2]: Active
11 | CCN(CC)C(=S)SCC(=O)CSC(=S)N(CC)CC | 12 | – | –

From ChEMBL document CHEMBL3045340, “Synthesis and antifungal activity of novel bisdithiocarbamate derivatives of carbohydrates against Fusarium oxysporum f. sp. lini” (2000)
